What was measured:
MS2 coat protein [1] = experiment: apparent Kd, MS2 coat protein; higher = weaker binding; RNA-MaP array; tryptophan 2.4 mM where present
Outline: (§1)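 Binding was read on Illumina sequencing-chip clusters where stalled E. coli RNA polymerase had transcribed each design. A titration of SNAP-549-labelled MS2 coat protein began at 0.7 or 1.5 nM and doubled to 3 µM, once without ligand and once with constant ligand, in 100 mM Tris-HCl pH 7.5, 80 mM KCl, 4 mM MgCl2, BSA, DTT, yeast tRNA and Tween-20. The apparent Kd is the median of filtered per-cluster binding-curve fits, based on green signal normalised to red-channel RNA signal and control-cluster median Fmax.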

MS2 coat protein [2] = experiment: apparent Kd, MS2 coat protein; higher = weaker binding; RNA-MaP array; theophylline 2 mM where present
Outline: as §1

[3] = designed as: OFF switch for tryptophan, no ligand
[4] = ligand present: tryptophan, designed as: OFF switch for tryptophan
[5] = designed as: ON switch for tryptophan, no ligand
[6] = ligand present: tryptophan, designed as: ON switch for tryptophan
[7] = designed as: ON switch for theophylline, no ligand
[8] = ligand present: theophylline, designed as: ON switch for theophylline
[9] = designed as: OFF switch for theophylline, no ligand
[10] = ligand present: theophylline, designed as: OFF switch for theophylline

| Sequence | apparent Kd (MS2 coat protein [2]; [7]) | apparent Kd (MS2 coat protein [2]; [8]) | apparent Kd (MS2 coat protein [2]; [9]) | apparent Kd (MS2 coat protein [2]; [10]) | also measured |
| --- | --- | --- | --- | --- | --- |
| UAUAGUACCAGACAUGAGGAUCACCCAUGUCGAGGACCGGUACGGCCGCCACUCGGCAGUUUGCGUCCUCAGGUACUCCGGGUCA | – | – | – | – | apparent Kd (MS2 coat protein [1]; [3]): 13.9 nM; apparent Kd (MS2 coat protein [1]; [4]): 16.6 nM |
| UGUGCAUGAGUUGUAAAAGCUCAUGGGCAUCGAGGACCGGUACGGCCGCCACUCGGCUGUACAUGAGGAUCACCCAUGUCAGGGU | – | – | – | – | apparent Kd (MS2 coat protein [1]; [5]): 302 nM; apparent Kd (MS2 coat protein [1]; [6]): 567 nM |
| UCAUAAGUACCGGUCCUCAGAUCCUCAUGACGAGGACCGGUACGGCCGCCACUCGAAACAUGAGGAUCACCCAUGUAAUAAUAUU | – | – | – | – | apparent Kd (MS2 coat protein [1]; [3]): 21.3 nM; apparent Kd (MS2 coat protein [1]; [4]): 19 nM |
| AUUGUGAAGUCGGCCGCCACUGCAUAGUUUAACCACAUGUAACAUGAGGAUCACCCAUGUAAUGACAGGACCGGGACAAUAGUAA | – | – | – | – | apparent Kd (MS2 coat protein [1]; [5]): 28 nM; apparent Kd (MS2 coat protein [1]; [6]): 21.1 nM |
| ACAUGAGGAUCACCCAUGUCAGGGCACGAUACCAGCUGAUCCGAUGGCCCUUGGCAGCGUGACGUGUGGUCAUGAGGAUCACCCG | 189 nM | 156 nM | – | – | – |
| UUUAUGGAGCUUUUAUUUACGAUUUCUGAUACCAGUGUUUCAUUUCACCCUUGGCAGCAGUGACAUGAGGAUCACCCAUGUAAUA | 28 nM | 22.3 nM | – | – | – |
| UGUAUGUGAUUUGAUACCAGUCCAACUGGUAAAACAUGAGGAUCACCCAUGUAAAAUUGGGACCCUUGGCAGCAAAUCGCAUACU | 355 nM | 30.1 nM | – | – | – |
| UUUACAUGAGGAUCACCCAUGUGCCAUGAUACCAGACAUGAAAAUGUCCCUUGGCAGCAUGAAUGAUUCAUAGGAUAAUUAUGGG | 99.2 nM | 98.8 nM | – | – | – |
| GAUCUUGCGGGCGCCCGCAAGGUUGCGGAUACCAGCGAGAUUAAUCGCCCUUGGCAGCCGAACAUGAGGAUCACCCAUGUCGGAC | 9.62 nM | 15.3 nM | – | – | – |
| UUUAAAAUAACAGAUACCAGCGUGUUAUAAAACAUGAGGAUCACCCAUGUAGUGAUCAAGCGCCCUUGGCAGCUGGUAUUUUAGG | 151 nM | 167 nM | – | – | – |
| AUUGCGAGUGAGUCGUGUAACGAUUCAGAUACCAGGCAUUUCGUUGUCCCUUGGCAGCUGUCUUACAUGAGGAUCACCCAUGUUA | – | – | 52.3 nM | 106 nM | – |
| AGACAUGUAAGAUAAUUGACUUUUACAGAUACCAGACUGUCUAAUGUCCCUUGGCAGCUGCAUUACAUGAGGAUCACCCAUGUUA | – | – | 19.2 nM | 17.9 nM | – |
| ACGACGCAUAGUGAUACCAGUAGAACAUGAGGAUCACCCAUGUCUGUGGCGCUCCGCCUCUGCCCUUGGCAGCACUAUGCGUCAG | 12.4 nM | 18.6 nM | – | – | – |
| AACCGAGGCUAUCCACAAAGAAAAUGUGAUACCAGAAUAAUUUUAUUCCCUUGGCAGCAUGACAUGAGGAUCACCCAUGUGUCUU | 32.3 nM | 35.6 nM | – | – | – |
| GAAAGAUGAGGCGGCAGUACCGAUGUCGAUACCAGCAUGAACAAAUGCCCUUGGCAGCGACAUGAGGAUCACCCAUGUAUCUGCG | – | – | 11.3 nM | 127 nM | – |
| GUUAUAUUAAUUGAUACCAGCGAGAAAACAUGAGGAUCACCCAUGUUCGCCCAUGUUAAGCGCCCUUGGCAGCAAUUUUAUUAGC | – | – | 30.6 nM | 91.6 nM | – |
| UAUAUAUGGAUGGAUACCAGCAGAGAAAACGUUUAUCCUAACAUGAGGAUCACCCAUGUAUGCCCUUGGCAGCUGUUUAUAUAUA | – | – | 26.6 nM | 29.1 nM | – |
| CGGUUUGUGAUGGAUACCAGCAGAGAAAACGUUUAUCCUAACAUGAGGAUCACCCAUGUAUGCCCUUGGCAGCUGUUGUGGGCUG | – | – | 44.7 nM | 45.6 nM | – |
| AACAUCUGGCGUGAUACCAGCCACAUGAGGAUCACCCAUGUCAACACUCGCAAUUGCGACGGCCCUUGGCAGCACGCAUCCUCAG | 64 nM | 12.1 nM | – | – | – |
| AAGGUGAUCCGUGAUACCAGCUCAACAUGAGGAUCACCCAUGUAACGGACGAAAGUCCGGAGCCCUUGGCAGCACGGUAAUAAUA | 11.2 nM | 11.4 nM | – | – | – |
| GAUGAACUAUUUGAUACCAGACUACAUGAGGAUCACCCAUGUGAGUUUCCUCCUCUGCCAGUCCCUUGGCAGCAAAUAGUUUAUC | – | – | 56.5 nM | 148 nM | – |
| ACCAUGUAAUCAGAUACCAGACAUCUUUUAAAUCAUAUUACAUGAGGAUCACCCAUGUUGGUCCCUUGGCAGCUGAAAUAUUUCA | 356 nM | 109 nM | – | – | – |
| UUCAAAGGGAACGGUGCUGGUAACAGAGAUACCAGAGUAAUAAUACUCCCUUGGCAGCUCAUAACAUGAGGAUCACCCAUGUAAU | – | – | 13.4 nM | 16.6 nM | – |
| ACAUGAGGAUCACCCAUGUGCCGUCUUGAUACCAGACCCGAAGUAGUCCCUUGGCAGCAACUACGUGACGGUCGCGCAUGUGUAG | – | – | 19.8 nM | 28.7 nM | – |
| CCCAACAGUGAUGCCGGUGUUGGUGGUGAUACCAGCGUCUUAUGGCGCCCUUGGCAGCACCAACAUGAGGAUCACCCAUGUGAAA | 55.2 nM | 409 nM | – | – | – |
| UCGUGUAUAUCGGAUACCAGUGAAAUCGAUACAUGAGGAUCACCCAUGUGAGAGGAUGUACACCCUUGGCAGCUGUAUAUAUCUG | 24.3 nM | 13.6 nM | – | – | – |
